How the values were obtained:
[1] = biological target: T1, Amine oxidase [flavin-containing] A (Homo sapiens, UniProt P21397); test: Reversible inhibition of human recombinant MAO-A expressed in baculovirus infected […] insect cells at 300 nM after 1 hr by centrifugation-ultrafiltration method
T1 sequence (P21397 whole entry): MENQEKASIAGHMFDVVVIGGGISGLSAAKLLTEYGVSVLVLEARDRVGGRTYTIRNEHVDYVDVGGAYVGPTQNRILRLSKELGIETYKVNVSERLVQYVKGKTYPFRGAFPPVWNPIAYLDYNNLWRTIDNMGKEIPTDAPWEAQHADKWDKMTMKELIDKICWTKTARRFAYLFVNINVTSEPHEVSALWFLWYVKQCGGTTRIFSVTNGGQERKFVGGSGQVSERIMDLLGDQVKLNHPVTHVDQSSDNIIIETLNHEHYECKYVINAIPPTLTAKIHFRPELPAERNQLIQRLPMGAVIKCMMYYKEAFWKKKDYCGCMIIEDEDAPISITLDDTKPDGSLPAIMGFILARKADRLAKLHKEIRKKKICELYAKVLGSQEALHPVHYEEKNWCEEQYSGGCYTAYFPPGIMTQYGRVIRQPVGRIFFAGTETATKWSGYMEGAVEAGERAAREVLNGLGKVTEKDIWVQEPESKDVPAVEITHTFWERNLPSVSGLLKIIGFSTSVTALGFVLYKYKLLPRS
Method in brief: (§1)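 Recombinant hMAO-A (baculovirus-infected BTI insect cells) preincubated with a single inhibitor concentration in 0.05 M sodium phosphate, pH 7.4, 1 h at 37°C. One aliquot kept at 4°C unwashed. Remainder ultrafiltered (30 kDa membrane, 9000x g, 20 min, 4°C), resuspended and spun twice more. Activity by Amplex Red/HRP H2O2 fluorescence. Percent inhibition vs vehicle controls, with and without washing.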

[2] = biological target: T1, Amine oxidase [flavin-containing] A; test: Reversible inhibition of human recombinant MAO-A expressed in baculovirus infected […] insect cells at 300 nM incubated for 1 hr followed by compound washout by centrifugation-ultrafiltration method; method in brief: as §1

`O=C(NCCN1CCOCC1)c1ccc(Cl)cc1` [MOCLOBEMIDE] was tested, and the inhibition at 0.3 µM [1] was 89% and the inhibition at 0.3 µM [2] was 9.56%.
